In ChEMBL document CHEMBL1127290, “1-(2,5-Dimethoxy-4-(trifluoromethyl)phenyl)-2-aminopropane: a potent serotonin 5-HT2A/2C agonist” (J Med Chem, 1994):

B1: 5-hydroxytryptamine receptor 2C (Mus musculus), P34968 (protein)
chain: MVNLGTAVRSLLVHLIGLLVWQFDISISPVAAIVTDTFNSSDGGRLFQFPDGVQNWPALSIVVIIIMTIGGNILVIMAVSMEKKLHNATNYFLMSLAIADMLVGLLVMPLSLLAILYDYVWPLPRYLCPVWISLDVLFSTASIMHLCAISLDRYVAIRNPIEHSRFNSRTKAIMKIAIVWAISIGVSVPIPVIGLRDESKVFVNNTTCVLNDPNFVLIGSFVAFFIPLTIMVITYFLTIYVLRRQTLMLLRGHTEEELRNISLNFLKCCCKKGDEEENAPNPNPDQKPRRKKKEKRPRGTMQAINNEKKASKVLGIVFFVFLIMWCPFFITNILSVLCGKACNQKLMEKLLNVFVWIGYVCSGINPLVYTLFNKIYRRAFSKYLRCDYKPDKKPPVRQIPRVAATALSGRELNVNIYRHTNERVVRKANDTEPGIEMQVENLELPVNPSNVVSERISSV
B2: 5-hydroxytryptamine receptor 2A (Mus musculus), P35363 (protein)
chain: MEILCEDNISLSSIPNSLMQLGDDSRLYPNDFNSRDANTSEASNWTIDAENRTNLSCEGYLPPTCLSILHLQEKNWSALLTTVVIILTIAGNILVIMAVSLEKKLQNATNYFLMSLAIADMLLGFLVMPVSMLTILYGYRWPLPSKLCAVWIYLDVLFSTASIMHLCAISLDRYVAIQNPIHHSRFNSRTKAFLKIIAVWTISVGISMPIPVFGLQDDSKVFKEGSCLLADDNFVLIGSFVAFFIPLTIMVITYFLTIKSLQKEATLCVSDLSTRAKLSSFSFLPQSSLSSEKLFQRSIHREPGSYAGRRTMQSISNEQKACKVLGIVFFLFVVMWCPFFITNIMAVICKESCNENVIGALLNVFVWIGYLSSAVNPLVYTLFNKTYRSAFSRYIQCQYKENRKPLQLILVNTIPTLAYKSSQLQVGQKKNSQEDAEPTANDCSMVTLGNQHSEEMCTDNIETVNEKVSCV

Key:
Format in all cases: functional
[1] = substrate: COc1cc(C(F)(F)F)c(OC)cc1CC(C)N; assay: (§1) The maximum responses of [3H]- inositol monophosphate accumulation in cells expressing the 5-hydroxytryptamine 2C receptor
In short: (§2)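 A9 cells expressing cloned 5-HT2C receptor, labelled 18 h with 1 μCi/mL [3H]inositol in inositol-free DMEM with dialysed serum. Compounds given 60 min with 10 mM LiCl in Krebs bicarbonate buffer, then [3H]inositol monophosphate accumulation measured. Expressed as % of the 5-HT (10^-5 M) maximum minus control. Vmax by nonlinear regression. Triplicates in three experiments, mean ± SE.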

[2] = substrate: COc1cc(C(F)(F)F)c(OC)cc1CCN; assay: as §1; in short: as §2
[3] = substrate: COc1cc(CC(C)N)c(OC)cc1I; assay: as §1; in short: as §2
[4] = substrate: COc1cc(C(F)(F)F)c(OC)cc1CC(C)N; assay: (§3) The maximum responses of [3H]- inositol monophosphate accumulation in cells expressing the 5-hydroxytryptamine 2A receptor
[5] = substrate: COc1cc(C(F)(F)F)c(OC)cc1CCN; assay: as §3
[6] = substrate: COc1cc(CC(C)N)c(OC)cc1I; assay: as §3

Protein | Vmax [1] | Vmax [2] | Vmax [3] | Vmax [4] | Vmax [5] | Vmax [6]
B1 | 82 | 80 | 82 |  |  | 
B2 |  |  |  | 91 | 58 | 94
